Beta cell apopt: beta cell apoptosis inhibition; INS-1E cytokine-induced death, ATP luminescence, 48 h; percent of positive-control rescue, neutral wells zero; protection from apoptosis, % (concentration not given with the values); AID 435005; 0.8% of 300,000 active;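 active means Every replicate reaches about 75%, or at least half do and their mean reaches it too, limit read from the data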;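 further: 0% = cytokine-treated negative control wells and 100% = positive control rescue; higher means more ATP so stronger rescue from cytokine killing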
WT yeast gro inh: growth inhibition of WT yeast, mitochondrial fusion screen | mitochondrial fusion phenotypic screen, WT strain | inhibition, % at 10 µM | 2.1% of 190,000 active | AID 1362; in the data active means inhibition above about 58%; tested in S. cerevisiae
Mot1-301 SUMO: SUMOylation pathway inhibition by Mot1-301 growth rescue; S. cerevisiae Mot1-301 growth rescue, ATP luminescence, 38.5C; percent above DMSO median, 100 means doubled; growth rescue, % at 18.8 µM; 1% of 320,000 active;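 active means every valid replicate shows activation above 250% relative to neutral control wells; inactive means the rest, any valid replicate at or below 250%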;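 further: OY570 slx delta 5 strain wells were the positive control but not used for scaling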
CSC inhib: cancer stem cell inhibition; cancer stem cell-like cells viability, luminescence; inhibition, % at 7.5 µM; 1.1% of 300,000 active; in the data active means inhibition above about 75%; tested in HMLE shEcad cells
T cruzi repl: T. cruzi replication inhibition; T. cruzi beta-gal in NIH3T3, luminescence, 90 h; inhibition, % (test concentration not listed); 1.4% of 300,000 active; AID 1885;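 active means mean inhibition across valid replicates above about 55%, limit read from the data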;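 further: signal also drops with host cell toxicity which is not excluded here; 0% = plate median of DMSO wells and 100% = zero luminescence signal; higher percent means less beta-gal luminescence so fewer parasites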
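Read-out: Parasite load inhibition, % | Test system: Mouse NIH/3T3 fibroblasts infected with β-gal-expressing T. cruzi Tulahuen C4 | Amount: 5,000 cells/well | Medium: DMEM, 2% fetal bovine serum | Signal: GalScreen β-gal luminescence, detergent lysis, 60 min | Timing: 3 h attach, ≥90 h co-culture | Also added: Tulahuen C4 trypomastigotes, 5000/well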
Efflux pump mplx: antifungal efflux pump inhibition, Nile Red retention | inhibition, % at 10 µM | S. cerevisiae Candida pump triplex | 0.44% of 330,000 active;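 active means plate passing quality check with inhibition over a set limit, or well fluorescence over plate mean plus 4 SD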;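 further: Nile Red retained in pooled yeast measured as flow cytometry median fluorescence; 0% = buffer negative control and 100% = Enniatin B positive control; higher means more Nile Red kept so more efflux inhibition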
An asterisk follows results filed as active; . = no result shown; ! = a repeat was not active. Most compounds without a hit are left out; they make up all but 4.8% or so of the library.

SMILES	Beta cell apopt	WT yeast gro inh	Mot1-301 SUMO	CSC inhib	T cruzi repl	Efflux pump mplx
Cc1nc(-c2ccncc2)nc(NCCNc2ncccc2C(F)(F)F)c1Cl	.	.	43	-5	77*	0
Cc1cccc2sc(NNC(=O)c3ccc(S(=O)(=O)N4CCc5ccccc5C4)cc3)nc12	92*	-11	7	103*	60*	0
Cc1ccc(C2c3[nH]c4ccccc4c3C[C@H]3C(=O)N(c4ccccc4C(=O)N4CCC[C@H]4C(=O)O)C(=O)N23)cc1 (some centres not stated)	-5	.	605*	-3	-21	0
Cc1cccc(CSc2cccc3cccnc23)c1	46	65	22	45	70*	0
Cc1ccc(NC(=O)CCn2c(=O)c3cccn3c3ccccc32)cc1C	2	.	15	5	24	0
COc1cccc(N2[C@@H](CC(C)=O)c3ccc(/C=C/C(C)=O)cc3S2(=O)=O)c1	-11	.	37	22	-10	0
O=C(NCCc1ccc(Cl)cc1)C1CCC(CNc2nc(=S)[nH]c3ccccc23)CC1 (configuration not stated)	60	-6	30	47	11	0
CC1(C)Cc2c(sc3c2c(=O)n(-c2cccc(Cl)c2)c(=O)n3CC(N)=O)CO1	-8	.	-31	-9	10	0
COC(=O)N1[C@H](C)C=C[C@]1(Cc1ccccc1)C(=O)NCCCNc1ncc(C(F)(F)F)cc1Cl	.	.	-23	19	30	1
CCn1c(=O)c(C(=O)Nc2ncccc2C)c(O)c2ccccc21	3	59*	207	.	-19	0
CC(C(O)c1ccc(O)cc1)N1CCC(Cc2ccccc2)CC1 (configuration not stated)	1	42	333*!	44	54	0
CCN(Cc1ccccc1)S(=O)(=O)c1ccc(C(=O)Nc2nnc(-c3ccccc3OC)o2)cc1	11	-18	5	6	62*	0
COc1ccccc1[C@@]1(C)ON(c2ccccc2C(F)(F)F)C1=O	-9	.	326*	58	.	0
CCN(C(=O)COC(=O)c1cc(-c2cccc3ccccc23)nc2ccccc12)C1CCS(=O)(=O)C1 (configuration not stated)	-2	2	1	4	-30	0
Cc1csc(NC(=O)c2cc(-c3ccccc3)nc3ccccc23)n1	8	62*	1	12	19	1
CCC(=O)c1ccc(OCC(=O)Nc2nc(-c3cccnc3)cs2)cc1	3	.	12	-11	-3	0
COc1ccc(C)cc1S(=O)(=O)N(CC(=O)N1CCCC1)c1ccccc1	-3	-10	2	-2	-21	0
CC(c1ccco1)N(C(=O)c1ccccc1NS(=O)(=O)c1cc([N+](=O)[O-])ccc1Cl)c1ccccn1 (configuration not stated)	-3	27	402*	-3	-16	0
O=C(CSCc1cc(=O)n2ccsc2n1)Nc1ccccc1	-5	.	235	-5	-4	0
Cc1ccc(NC2=NCC(=O)N2C2CCCC2)c(C)c1	3	5	-8	-14	-13	0
COc1ccc(O)c(/C=N/NC(=O)c2ccc(OCc3cccc(Br)c3)cc2)c1	93*	17	7	91*	73*	0
CC(C)(C)OC(=O)N[C@@H](Cc1ccccc1)c1nnc(S(=O)(=O)Cc2ccccc2)o1	49	20	18	131*	.	0
CCNc1nc(NCC)nc(SCCOC(=O)COc2ccc(Cl)cc2Cl)n1	-3	77*	-8	-4	-4	0
COC(=O)CP(=O)(c1ccccc1)c1ccccc1	-4	69*	-21	-5	-12	0
COc1ccc(N(C(=O)c2cnccn2)C(C(=O)NC2CCCCC2)c2ccc(Cl)cc2)cc1 (configuration not stated)	1	.	-1	.	2	0
CCN(CC(=O)Nc1cc(Cl)ccc1C)C(=O)c1oc2ccc(OC)cc2c1C	-5	.	2	.	30	0
CCSc1ccccc1C(=O)NCc1ccc2c(c1)OCO2	-8	-16	8	5	-2	0
Cc1ccc(N(C(C)C(=O)Nc2ccc(S(=O)(=O)N3CCOCC3)cc2)S(C)(=O)=O)cc1C (configuration not stated)	-5	0	286*	-22	1	0
CNC(=O)NC(=O)C(C)OC(=O)c1c2c(nc3ccccc13)/C(=C/c1cccs1)CC2 (configuration not stated)	-4	2	.	94*	2	-1
